ChEMBL document CHEMBL2202960, “Discovery of the investigational drug TAK-441, a pyrrolo[3,2-c]pyridine derivative, as a highly potent and orally active hedgehog signaling inhibitor: modification of the core skeleton for improved solubility” (Bioorg Med Chem, 2012)
In brackets after ≈: the same amount, converted by molar mass.

Columns and labels:
Mus musculus [1] = assay: Gli1 mRNA expression level in human PAN-04 cells xenografted mouse tumor at 25 mg/kg, po after 24 hrs of first dose relative to control; conditions: PAN-04, po
[2] = AUC (0 to 24 hrs) in nu/nu BALB/c mouse at 100 mg/kg, po; assay type: ADME, organism-based; design: time < 24 hr, dose 100 mg/kg, route oral; conditions: plasma
[3] = Cmax in nu/nu BALB/c mouse at 100 mg/kg, po; assay type: ADME, organism-based; design: dose 100 mg/kg, route oral; conditions: in vivo
[4] = Solubility of the compound in lapanese pharmacopoeia second fluid at pH 6.8; assay type: physicochemical; conditions: Japanese Pharmacopoeia second fluid
Outline: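 Solubility was measured in Japanese Pharmacopoeia second fluid, pH 6.8. After incubation, precipitate was removed by filter-plate filtration and dissolved compound in the filtrate was quantified by HPLC.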

Sonic hedgehog protein = Sonic hedgehog protein (Mus musculus, UniProt Q62226); assay: Inhibition of recombinant mouse Shh-N expressed in mouse NIH3T3/Gli-luc cells assessed as inhibition of Gli1 expression after 48 hrs by luciferase reporter gene assay; assay type: cell-based
Outline: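 NIH3T3/Gli-luc cells were kept in DMEM with 10% FBS and 500 µg/mL G418, then seeded overnight on collagen-coated plates at 7.5×10³ cells/well (37 °C, 5% CO2). Final well conditions were 5.8% FBS, 1 µg/mL Shh-N and 0.03–1000 nM compound (n = 4 wells), incubated 48 h. Controls used 0.1% DMSO ± Shh-N. Read-out was Bright-Glo luciferase, and IC50 is the mean of four measurements.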

[5] = Clearance in dog at 1 mg/kg, iv and 10 mg/kg, po; assay type: ADME, organism-based, Canis lupus familiaris; conditions: in vivo
Outline: (§1)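 Single doses were given to rats and dogs: 1 mg/kg iv and 10 mg/kg po. Plasma was deproteinized with methanol containing internal standard, then diluted with 0.01 mol/L ammonium formate/(MeCN/formic acid) 7:3. Rat values are the mean ± SD of three non-fasted animals. Dog values come from four fed animals, with F calculated per animal from AUC0–24h.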

[6] = AUC (0 to 24 hrs) in dog at 1 mg/kg, iv; assay type: ADME, organism-based, Canis lupus familiaris; design: time < 24 hr, dose 1 mg/kg, route intravenous; conditions: plasma
Outline: (§2)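 Fed dogs were dosed at 1 mg/kg iv and 10 mg/kg po. Plasma was collected over 0–24 h, deproteinized with methanol containing an internal standard, centrifuged, and diluted with 0.01 mol/L ammonium formate/(MeCN/formic acid 100:0.2) (7:3) for compound quantitation. AUC_0–24h is reported as mean ± SD of four animals.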

[7] = Clearance in rat at 1 mg/kg, iv and 10 mg/kg, po; assay type: ADME, organism-based; conditions: in vivo
Outline: as §1

[8] = AUC (0 to 24 hrs) in rat at 1 mg/kg, iv; assay type: ADME, organism-based; design: time < 24 hr, dose 1 mg/kg, route intravenous; conditions: plasma
Outline: (§3)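 Rats were given 1 mg/kg iv or 10 mg/kg po and were non-fasted. Plasma was sampled over 0–24 h, deproteinized with methanol plus an internal standard, centrifuged, diluted in 0.01 mol/L ammonium formate/(MeCN/formic acid 100:0.2) (7:3), and centrifuged again. AUC_0–24h is reported as mean ± SD of three animals.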

[9] = Oral bioavailability in rat at 10 mg/kg; assay type: ADME, organism-based; conditions: in vivo
Outline: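 Rats (n = 3, listed as non-fasted) given 1 mg/kg iv and 10 mg/kg po. Plasma was deproteinized with methanol containing internal standard, centrifuged, and diluted in 0.01 mol/L ammonium formate/[MeCN/formic acid 100:0.2] (7:3). F was calculated from mean AUC_0–24h values after oral and intravenous dosing.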

Mus musculus [10] = assay: Antitumor activity in Ptc1+/- p53-/- medulloblastoma allograft model of mouse assessed as tumor growth inhibition at 25 mg/kg, po qd for 14 days relative to control; assay type: functional
Outline: (§4)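 Medulloblastoma tumours were serially passaged subcutaneously in nude mice (CAnN.Cg-Foxn1nu). Treatment started at 150–250 mm³ tumour volume: oral dosing as a 0.5% methylcellulose suspension for 14 days, once daily per the figure legend. Tumours were measured by caliper, with V = (a×b²)/2. T/C% = mean treated (Vend−Vstart) / control (Vend−Vstart) × 100, with n = 5 and a 1-tailed Shirley-Williams test against vehicle.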

[11] = Volume of distribution at steady state in dog at 1 mg/kg, iv and 10 mg/kg, po; assay type: ADME, organism-based, Canis lupus familiaris; conditions: in vivo, read-out: Vdss
Outline: as §1

[12] = Oral bioavailability in dog at 10 mg/kg; assay type: ADME, organism-based, Canis lupus familiaris; conditions: in vivo
Outline: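 Fed dogs (n = 4) given 1 mg/kg iv and 10 mg/kg po. Plasma was deproteinized with methanol containing internal standard, centrifuged, and diluted in 0.01 mol/L ammonium formate/[MeCN/formic acid 100:0.2] (7:3). F was calculated per animal from AUC_0–24h after oral versus intravenous dosing in the same dog.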

Mus musculus [13] = assay: Antitumor activity in Ptc1+/- p53-/- medulloblastoma allograft model of mouse assessed as tumor growth inhibition at 1 mg/kg, po qd for 14 days relative to control; assay type: functional
Outline: as §4

[14] = AUC (0 to 24 hrs) in dog at 10 mg/kg, po; assay type: ADME, organism-based, Canis lupus familiaris; design: time < 24 hr, dose 10 mg/kg, route oral; conditions: plasma
Outline: as §2

[15] = Volume of distribution at steady state in rat at 1 mg/kg, iv and 10 mg/kg, po; assay type: ADME, organism-based; conditions: in vivo, read-out: Vdss
Outline: as §1

[16] = AUC (0 to 24 hrs) in rat at 10 mg/kg, po; assay type: ADME, organism-based; design: time < 24 hr, dose 10 mg/kg, route oral; conditions: plasma
Outline: as §3

Sonic hedgehog protein, sequence (Q62226 25-198 limits assumed): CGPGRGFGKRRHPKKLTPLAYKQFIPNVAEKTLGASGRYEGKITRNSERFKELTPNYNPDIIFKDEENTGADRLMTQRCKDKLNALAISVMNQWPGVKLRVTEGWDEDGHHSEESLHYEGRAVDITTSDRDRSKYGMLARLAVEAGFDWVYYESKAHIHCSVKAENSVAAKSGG

With `COc1c(C(=O)NC2CCN(C(=O)CO)CC2)n(C)c2c1c(=O)n(CC(=O)c1ccccc1)c1ccccc21` the level, % of control at 25 mg/kg (Mus musculus [1]) was 5%, the AUC(0-t) at 24 h [2] was 32300 ng·h/mL and the Cmax [3] was 3630 ng/mL. For the same molecule, the solubility [4] was 8.4 µg/mL (≈ 15.8 µM).
`COc1c(C(=O)NC2CCN(C(=O)CO)CC2)n(C)c2cc(C)n(CC(=O)c3ccccc3)c(=O)c12` showed a solubility [4] of 77 µg/mL (≈ 156 µM) and an IC50 (Sonic hedgehog protein) of 14 nM.
`CCc1cc2c(c(OC)c(C(=O)NC3CCN(C(=O)CO)CC3)n2C)c(=O)n1CC(=O)c1ccccc1` gave a solubility [4] of 63 µg/mL (≈ 124 µM) and an IC50 (Sonic hedgehog protein) of 5.7 nM.
For `CCc1c(C(=O)NC2CCN(C(=O)CO)CC2)n(C)c2cc(CC)n(CC(=O)c3ccccc3)c(=O)c12`, the IC50 (Sonic hedgehog protein) was 95 nM.
For `CCOc1c(C(=O)NC2CCN(C(=O)CO)CC2)n(C)c2cc(CC)n(CC(=O)c3ccccc3)c(=O)c12`, the solubility [4] was 58 µg/mL (≈ 111 µM) and the IC50 (Sonic hedgehog protein) was 6.9 nM.
Work on `CCc1cc2c(c(OCCF)c(C(=O)NC3CCN(C(=O)CO)CC3)n2C)c(=O)n1CC(=O)c1ccccc1` yielded a solubility [4] of 69 µg/mL (≈ 128 µM) and an IC50 (Sonic hedgehog protein) of 4.9 nM.
`CCc1cc2c(c(OCC(F)F)c(C(=O)NC3CCN(C(=O)CO)CC3)n2C)c(=O)n1CC(=O)c1ccccc1` gave a solubility [4] of 84 µg/mL (≈ 150 µM) and an IC50 (Sonic hedgehog protein) of 4.4 nM.
With `COc1c(C(=O)NC2CCN(C(=O)CO)CC2)n(C)c2c3c(n(CC(=O)c4ccccc4)c(=O)c12)CCCC3` the solubility [4] was 80 µg/mL (≈ 150 µM) and the IC50 (Sonic hedgehog protein) was 96 nM.
`CCc1cc2c(c(OCC(F)(F)F)c(C(=O)NC3CCN(C(=O)CO)CC3)n2C)c(=O)n1CC(=O)c1ccccc1` [TAK-441] showed a clearance [5] of 2.69 mL/min/kg, an AUC(0-t) at 24 h [6] of 5100 ng·h/mL and a clearance [7] of 6.63 mL/min/kg. The AUC(0-t) at 24 h [8] was 2530 ng·h/mL, the bioavailability [9] was 31.7% and the T/C (Mus musculus [10]) was 3%. For the same molecule, the AUC(0-t) at 24 h [2] was 206000 ng·h/mL, the Vd [11] was 2.18 L/kg and the Cmax [3] was 21500 ng/mL. For the same molecule, the bioavailability [12] was 90.3%, the T/C (Mus musculus [13]) was 46% and the solubility [4] was 81 µg/mL (≈ 140 µM). For the same molecule, the AUC(0-t) at 24 h [14] was 45400 ng·h/mL, the Vd [15] was 0.682 L/kg and the AUC(0-t) at 24 h [16] was 8030 ng·h/mL. The IC50 (Sonic hedgehog protein) was 4.4 nM.
